Reference: ChEMBL document CHEMBL1142233, “Treatment of diabetes and atherosclerosis by inhibiting fatty-acid-binding protein aP2” (2007)
The source made the active and inactive calls. The rule behind the calls is not given here.

Experiments:
Mus musculus [1] = experiment: Decrease in Scd1 expression in liver of ob/ob mouse at 40 mg/kg/day, po; format: functional, organism-based
In short: (§1)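 Liver from male ob/ob mice gavaged daily for 6 weeks from 8 weeks of age, n = 6 per group. mRNA measured by SYBR Green real-time PCR: 95 °C 4 min, then 50 cycles of 95 °C 15 s, 58 °C 30 s, 72 °C 30 s. Normalized to 18s rRNA.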

Mus musculus [2] = experiment: Effect on cholesterol level in 5-week old apoE-/- C57BL/6J mouse fed on western diet and administered with 15 mg/kg/day, po drug at 12 week in 12-18 week late intervention study; format: functional
In short: (§2)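 Male Apoe−/− mice on western diet (21% fat, 0.21% cholesterol) from 4–5 weeks of age. Oral gavage for 6 weeks from age 5 or 12 weeks; vehicle 10% 1-methyl-2-pyrrolidone, 5% cremophor EL with ethanol in water. Blood taken after 6 h fast before and after treatment. Glucose by meter; insulin by ELISA; lipids and glycerol colorimetric.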

Mus musculus [3] = experiment: Effect on adiponectin level in 5-week old apoE-/- C57BL/6J mouse fed on western diet and 15 mg/kg/day, po drug simultaneously in 5-11 week early intervention study; format: functional; in short: as §2
THP-1 = experiment: Decrease in MCP1 production in human THP1 cells expressing aP2 after 24 hrs; format: functional, cell-based
In short: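 THP-1 monocytes differentiated with 100 nM PMA for 24 h. Incubated 24 h in RPMI with 5% lipoprotein-deficient serum with inhibitor 0–25 μM in DMSO. Supernatant MCP-1 measured by ELISA and normalized to cellular protein. At least triplicate.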

Mus musculus [4] = experiment: Effect on glucose level in 5-week old apoE -/- C57BL/6J mouse fed on western diet and 15 mg/kg/day, po drug simultaneously in 5-11 week early intervention study; format: functional; in short: as §2
Mus musculus [5] = experiment: Inhibition of aP2 in 5-week old apoE-/- C57BL/6J mouse fed on western diet and administered with 15 mg/kg/day, po drug at 12 week in late intervention study assessed as reduction of atherosclerotic lesion in en face aorta relative to control; format: functional; parameters: scale not given: the % may be the effect or the level left
In short: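 Male Apoe⁻/⁻ C57BL/6J mice were fed a western diet (21% fat, 0.21% cholesterol) from 4–5 weeks of age. They were gavaged for 6 weeks with 15 mg kg⁻¹ d⁻¹ in vehicle (10% 1-methyl-2-pyrrolidone, 5% cremophor EL with ethanol, in water), starting at 5 weeks (early) or 12 weeks (late). Perfusion-fixed, pinned-out aortas were stained with Sudan IV and lesion area was quantified.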

Mus musculus [6] = experiment: Decrease in insulin level in ob/ob mouse plasma at 40 mg/kg/day, po after 6 weeks relative to control; format: functional, organism-based
In short: (§3)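 Male ob/ob mice given oral gavage daily for 6 weeks from 8 weeks old, n = 6 per group. Blood taken after 6 h fast before and after treatment; fed glucose taken at week 2. Glucose by meter on 3 μl whole blood, insulin by ultrasensitive ELISA, cholesterol, FFA and glycerol by colorimetric microplate assays.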

Mus musculus [7] = experiment: Decrease in Fasn expression in liver of ob/ob mouse at 40 mg/kg/day, po; format: functional, organism-based; in short: as §1
Mus musculus [8] = experiment: Effect on cholesterol level in ob/ob mouse at 40 mg/kg/day, po after 6 weeks relative to control; format: functional; in short: as §3

## CCc1c(-c2ccccc2)c(-c2ccccc2)nn1-c1ccccc1-c1cccc(OCC(=O)O)c1
Mus musculus [1]
  Activity: Active
Mus musculus [2]
  Activity: 2277.2 mg/dL
Mus musculus [3]
  Activity: 8.59 µg/mL
THP-1
  Activity: Dose-dependent effect
Mus musculus [4]
  Activity: 133.2 mg/dL
Mus musculus [5]
  Activity: 51%
Mus musculus [6]
  Activity: Active
Mus musculus [7]
  Activity: Active
Mus musculus [8]
  Activity: 285.3 mg/dL
